Assay results: paper PMC6044781 (ACS Omega, 2017)
Read-outs that look alike come from different tables or passages of the source.

Legend:
[1] = tested on: HeLa cells; assay: Annexin V-FITC/PI apoptosis assay; format: cell-based, human; conditions: 1 μM, 24 h
Method in brief: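 HeLa cells seeded at 2 × 10^5 per 60 mm plate and treated with test compound at 1 μM. After 24 h, cells were harvested, washed twice in PBS and resuspended at 1 × 10^6 cells/mL in kit buffer. Annexin V-FITC/PI staining for 15 min in the dark at room temperature; Annexin V–FITC labelling quantified. Values are mean ± SEM.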

[2] = tested on: A549 cells; assay: MTT cell survival assay, A549; format: cell-based; conditions: Homo sapiens
Method in brief: (§1)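 MTT survival assay: cells treated with increasing concentrations of test compound for 48 or 72 h at 37 °C. Medium was then replaced with fresh medium containing MTT for 4 h, formazan dissolved in DMSO, and absorbance read at 570 nm. IC50 determined at each time point.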

[3] = tested on: HeLa cells; assay: Cell cycle analysis by flow cytometry; format: cell-based, human; conditions: 1 μM, 24 h; for G2/M phase arrest (G2): control 7.6%
[4] = tested on: h-telo 22-mer quadruplex (DNA, G4) AGGGTTAGGGTTAGGGTTAGGG; assay: ITC; conditions: 25 mM KCl; 10 mM sodium cacodylate, 0.5 mM EDTA, pH 7.0, 25 °C
[5] = tested on: h-telo 22-mer quadruplex; assay: ITC with h-telo 22-mer quadruplex; format: binding, human; conditions: for binding equilibrium constants from microcalorimetry: h-telo 22-mer quadruplex; for binding constant Ka × 10^6: h-telo 22-mer, 25 °C
Method in brief: (§2)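 Isothermal titration calorimetry at 25 °C in cacodylate/EDTA/KCl buffer, pH 7.0; solutions degassed under vacuum (160 mbar, 10 min). Test compound at 4 × 10^-4 M was injected in 5–10 μL aliquots (20 s each, 240 s apart, 60 s initial delay, 381 rpm) into DNA: 22-mer and 26-mer duplex at 1.0 × 10^-5 M, 12-mer at 0.5 × 10^-5 M. Dilution heat was subtracted and data fitted to a single-site model. Ka is mean ± SD of three runs.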

[6] = tested on: F12T (5′-fluorescein-TAGGGTTAGGGT-3′-TAMRA) G-quadruplex; assay: FRET melting assay, F12T; format: binding, human; conditions: 2 μM ligand; for ΔTm F12T: no competitor; for ΔTm F12TComp12: with competitor complementary strand Compl 12
Method in brief: (§3)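 Dual-labelled oligos (5′-fluorescein/3′-TAMRA) at 0.25 μM in 10 mM sodium cacodylate, 0.5 mM EDTA, 25 mM KCl, pH 7.0, with or without 2 μM test compound. For competitor runs, each oligo was preincubated 24 h at 25 °C with 2 μM unlabelled complementary strand. Excitation 480 nm, emission 520 nm, read at 1 °C steps from 25 to 95 °C with 60 s equilibration per reading. ΔTm is the average of three determinations.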

[7] = tested on: HEK 293T cells; assay: MTT cell survival assay, HEK 293T; format: cell-based; conditions: Homo sapiens
Method in brief: as §1

[8] = tested on: telomerase (from A549 cells); assay: TRAP-Lig assay; format: biochemical, human; conditions: read-out: TRAP assay IC50; telomerase inhibition, ligand 1–50 μM
[9] = tested on: h-telo 12-mer quadruplex (DNA, G4) TAGGGTTAGGGT; assay: ITC; conditions: 25 mM KCl; 10 mM sodium cacodylate, 0.5 mM EDTA, pH 7.0, 25 °C
[10] = tested on: h-telo 12-mer quadruplex; assay: ITC with h-telo 12-mer quadruplex; format: binding, human; conditions: 25 °C, BMSG-SH-3: first line of two
Method in brief: as §2

[11] = tested on: F22T (5′-fluorescein-AGGGTTAGGGTTAGGGTTAGGG-3′-TAMRA) G-quadruplex; assay: FRET melting assay, F22T; format: binding, human; conditions: 2 μM ligand; for ΔTm F22T: no competitor; for ΔTm F22TComp22: with competitor complementary strand Compl 22
Method in brief: as §3

[12] = tested on: duplex DNA 26-mer; assay: SPR with duplex DNA 26-mer; format: binding; conditions: 25 °C, error ±15%
Method in brief: (§4)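 Surface plasmon resonance on streptavidin chips carrying 5′-biotin-T9-linked 22-mer telomeric or 26-mer duplex DNA, annealed at 95 °C and slowly cooled in 10 mM HEPES, 100 mM KCl, 0.005% IGEPAL, pH 7.4. Surfaces equilibrated 2 h at 20 μL/min, 25 °C. Test compound (1.0 × 10^-9 to 10^-6 M) injected for 300 s in random order; regeneration with 1 M NaCl in 50 mM NaOH. Sensorgrams fitted to a two-site model. Selectivity is the ratio of G4 to duplex binding constants. Triplicate runs, mean ± SEM.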

[13] = tested on: duplex DNA 26-mer; assay: ITC with duplex DNA 26-mer; format: binding; conditions: for binding constant Ka × 10^6: duplex DNA 26-mer, 25 °C
Method in brief: as §2

[14] = tested on: HeLa cells; assay: MTT cell survival assay, HeLa; format: cell-based; conditions: Homo sapiens
Method in brief: as §1

[15] = tested on: h-telo 22-mer quadruplex; assay: SPR with h-telo 22-mer; format: binding, human; conditions: for KA: h-telo 22-mer, 25 °C, error ±15%; for KA h-telo 22/KA dsDNA: selectivity 22-mer quadruplex over DNA duplex, SPR
Method in brief: as §4

[16] = tested on: 26-mer duplex DNA (DNA, duplex) CAATCGGATCGAATTCGATCCGATTG; assay: ITC; conditions: 25 mM KCl; 10 mM sodium cacodylate, 0.5 mM EDTA, pH 7.0, 25 °C
[17] = A549, 48 h, read-out: IC50 at 48 h
[18] = A549, 72 h, read-out: IC50 at 72 h

Row | SMILES | apoptotic cells (Annexin V–FITC positive cells) [1] | IC50 [2, 17] | IC50 [2, 18] | G2/M phase arrest (G2) [3] | Ka [4] | binding equilibrium constants from microcalorimetry [5] | binding constant Ka × 10^6 [5] | ΔTm F12T [6] | ΔTm F12TComp12 [6] | IC50 ([7]; 48 h, read-out: IC50 at 48 h) | IC50 ([7]; 72 h, read-out: IC50 at 72 h) | IC50 [8] | Ka [9] | binding constant Ka × 10^6 [10] | ΔTm F22T [11] | ΔTm F22TComp22 [11] | KA [12] | Kd [12] | binding constant Ka × 10^6 [13] | IC50 ([14]; 48 h, read-out: IC50 at 48 h) | further results
1 | CN1CCN(CCCN2C(=O)c3ccc4c5c(ccc(c35)C2=O)C(=O)N(CCCN2CCN(C)CC2)C4=O)CC1 [ALI-C3, 2,7-Bis(3-(4-methylpiperazin-1-yl)propyl)benzo[lmn][3,8]phenanthroline-1,3,6,8 (2H,7H)tetraone] | 35% | 1.8 µM | 1.4 µM | 15.7% | 6.35 ± 0.26 × 10^6 M^-1 | 6.35 µM | 6.35 ± 0.26 10^6 M^–1 | 5 ± 0.8 °C | 7 ± 0.5 °C | 12.2 µM | 8.9 µM | > 50 µM | 0.61 ± 1.82 × 10^6 M^-1 | 0.61 ± 1.82 10^6 M^–1 | 9 ± 1.2 °C | 11 ± 0.6 °C | 0.1 × 10^6 M^–1 | 17.1 µM | 0.03 ± 0.10 10^6 M^–1 | 2.4 µM | IC50 ([14]; 72 h, read-out: IC50 at 72 h): 2.1 µM; KA [15]: 8.7 × 10^6 M^–1; KA h-telo 22/KA dsDNA [15]: 87.0
2 | CN1CCN(c2ccc3nc(-c4ccc(N5C(=O)c6ccc7c8c(ccc(c68)C5=O)C(=O)N(c5ccc(-c6nc8ccc(N9CCN(C)CC9)cc8[nH]6)cc5)C7=O)cc4)[nH]c3c2)CC1 [BBZ-ARO, 2,7-Bis(4-(6-(4-methylpiperazin-1-yl)-1H-benzo[d]imidazol-2-yl)phenyl)benzo[lmn][3,8]phenanthroline-1,3,6,8(2H,7H)-tetraone] | 74% | 26.4 µM | 19.7 µM | 15.8% | 8.47 ± 0.65 × 10^6 M^-1 | 8.47 µM | 8.47 ± 0.65 10^6 M^–1 | 13 ± 1.4 °C | 15 ± 0.5 °C | 77.9 µM | 63.4 µM | 4.56 µM | 6.63 ± 2.39 × 10^6 M^-1 | 6.63 ± 2.39 10^6 M^–1 | 14 ± 0.5 °C | 16 ± 1.6 °C | 0.6 × 10^6 M^–1 | 36.6 µM | 0.05 ± 0.65 10^6 M^–1 | 24.7 µM | sub-G1 phase accumulation ([3]; control 0.2%): 7.3%; affinity (ITC) ([5]; 22-mer quadruplex): 8.4 × 10^6 M^–1; binding affinity (ITC) ([13]; duplex DNA): 5.0 × 10^4 M^–1; IC50 ([14]; 72 h, read-out: IC50 at 72 h): 20.5 µM; KA [15]: 9.5 × 10^7 M^–1; KA h-telo 22/KA dsDNA [15]: 158.3; Ka [16]: 0.05 ± 0.65 × 10^6 M^-1
3 | CN1CCN(c2ccc3nc(CN4C(=O)c5ccc6c7c(ccc(c57)C4=O)C(=O)N(Cc4nc5ccc(N7CCN(C)CC7)cc5[nH]4)C6=O)[nH]c3c2)CC1 [BBZ-AROCH2, 2,7-Bis((6-(4-methylpiperazin-1-yl)-1H-benzo[d]imidazol-2-yl)methyl)benzo[lmn]-[3,8]-phenanthroline-1,3,6,8(2H,7H)-tetraone] | 40% | 79.5 µM | 74.8 µM | 19.1% | 3.41 ± 0.22 × 10^6 M^-1 | 3.41 µM | 3.41 ± 0.22 10^6 M^–1 | 8 ± 0.4 °C | 10 ± 1.6 °C | > 100 µM | > 100 µM | > 50 µM | 0.89 ± 0.11 × 10^6 M^-1 | 0.89 ± 0.11 10^6 M^–1 | 7 ± 0.7 °C | 9 ± 0.5 °C | 0.4 × 10^6 M^–1 | 55.2 µM | 0.88 ± 0.63 10^6 M^–1 | 92.7 µM | IC50 ([14]; 72 h, read-out: IC50 at 72 h): 86.5 µM; KA [15]: 1.4 × 10^6 M^–1; KA h-telo 22/KA dsDNA [15]: 3.5; Ka [16]: 0.88 ± 0.63 × 10^6 M^-1
